Bioassay records: PubChem BioAssay, Broad Institute
E-sel inducer – E-selectin induction on HUVECs. P16581. HUVEC E-selectin immunofluorescence imaging; normalized: neutral wells 0, TNF-alpha wells 100. activation, % at 7.58 µM. actives 0.37% (n = 260,000). AID 686992;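 active = mean E-selectin-positive cell signal at least 10% of the positive control, reached in at least 60% of replicates, without over 20% cell loss; inconclusive = no rule given, readout overlaps actives, possibly toxicity-flagged; inactive = the rest, including those meeting only one limit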
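Read-out basis: % PE-positive cells; Test system: HUVEC primary endothelial cells; Technique: immunofluorescence imaging; Dosing: single-point compound dose.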
FGF22 binding – FGF22 (human) thermal shift binding. Q9HCT0. recombinant FGF22 thermal shift, SYPRO orange fluorescence; percent of sucrose octasulfate shift, DMSO zero. activity (Tm shift, normalised), % at 9.99 µM. actives 1.5% (n = 340,000);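 active = mean Tm shift, scaled 0 neutral to 100 positive control, at about 1.3% or above, every replicate too, limit read from the data; inconclusive = no clear call, values can overlap the other calls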
ERAP1 inh – blocks human ERAP1 aminopeptidase activity | Q9NZ08 | recombinant ERAP1, Leu-AMC fluorescence, 60 min | inhibition, % at 10.7 µM | AID 652197 | actives 0.15% (n = 340,000);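 active = mean replicate inhibition of at least 30%, or all replicates individually reaching that 30% level; inactive = mean below 30% and not every replicate reaching it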
CFTR F508del cor – CFTR F508del correction in bronchial cells | CFBE cells, YFP halide quenching; stimulated with forskolin plus potentiator P3; % fluorescence drop versus neutral controls | activity (quench increase), % at 7.58 µM | actives 0.36% (n = 350,000) | AID 720511;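 active = mean added fluorescence quench of at least 8% versus neutral control, with both replicates also reaching 8%; inconclusive = only one of the mean or replicate conditions met; inactive = mean below 8% and not both replicates reaching 8%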;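 note: cells transiently co-express mutant CFTR-F508del with the halide-sensitive YFP; corrector assay measuring rescue of mutant channel to the surface after 24 h compound exposure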
DENV2 CPE rescue – protects cells from dengue virus 2 cytopathic effect. actives 1.7% (n = 350,000). DENV2-infected cells, cytopathic effect rescue, plate reader. CPE inhibition, % at 9.99 µM; in the data active = CPE inhibition above about 20%, passing the limit was not always enough; inconclusive = no clear call, values can overlap the other calls; tested in BHK-21 cells
Each line names hits and unclear results; the compound was inactive in the other large screens; ! = not confirmed by another sample. Only some compounds are listed: those with a hit (about 3.7% of all), similar ones and a draw of the others.

C[C@@H]1CN([C@H](C)CO)C(=O)c2cc(C#CC3CC3)cnc2O[C@H]1CN(C)C(=O)Nc1ccccc1	DENV2 CPE rescue 31
CCCNC(=O)N1[C@@H](CO)[C@H](c2ccccc2)[C@@H]1CNC(=O)c1cccc(F)c1	none
CCN(CC)C(=S)SCC(=O)Nc1ccc(S(N)(=O)=O)cc1	FGF22 binding 43.4
CCC(=O)N1CCC2(CC1)CN(C(=O)CN1CCOCC1)[C@H](CO)c1[nH]c3cc(OC)ccc3c12	DENV2 CPE rescue 40.3
OCCCNC(=S)Nc1ccc(Oc2ccccc2)cc1	FGF22 binding 44 (no result: E-sel inducer)
COc1ccc(-c2[nH]ncc2CN(C)Cc2cccnc2)c(OC)c1	FGF22 binding 43 (no result: E-sel inducer)
CO[C@@H]1CN(C)C(=O)c2cc(NC(=O)c3ccc4c(c3)OCO4)ccc2OC[C@@H](C)N(CCC(F)(F)F)C[C@@H]1C	DENV2 CPE rescue 36
COc1ccc2c3c([nH]c2c1)[C@H](CO)N(C)CC31CCN(C(=O)c2cccnc2)CC1	DENV2 CPE rescue inconclusive (no result: FGF22 binding, ERAP1 inh)
C[C@@H]1CN([C@@H](C)CO)C(=O)c2cc(NC(=O)C3CCCCC3)ccc2O[C@@H]1CN(C)C(=O)Nc1ccc(C(F)(F)F)cc1	none
COc1cccc(C#Cc2cnc3c(c2)C(=O)N([C@@H](C)CO)C[C@@H](C)[C@@H](CN(C)C(=O)C2CCC2)O3)c1	DENV2 CPE rescue 25
COc1ccc([Si](C)(C)[C@@H]2[C@@H](CCO)O[C@]3(C(=O)N(Cc4ccc(NC(C)=O)cc4)c4ccccc43)[C@H]2C)cc1	DENV2 CPE rescue 20 (no result: E-sel inducer)
Cc1ccc(NC2=NCC(=O)N2C2CCCC2)cc1	FGF22 binding 43 (no result: DENV2 CPE rescue)
O=C(CSc1ccc2ccccc2n1)NCc1ccc2c(c1)OCO2	FGF22 binding 43
COc1ccc(NC(=O)Nc2ccc3c(c2)CC(=O)N([C@@H](C)CO)C[C@@H](C)[C@H](CN(C)S(=O)(=O)c2ccc(OC)cc2)O3)cc1	none (no result: DENV2 CPE rescue)
CC(=O)c1c(C)[nH]c(C(=O)OCC(=O)N(C)c2c(N)n(Cc3ccccc3)c(=O)[nH]c2=O)c1C	DENV2 CPE rescue 143 (no result: E-sel inducer)
CCCNC(=O)N(C)C[C@H]1Oc2cc(-c3ccccc3F)ccc2S(=O)(=O)N([C@@H](C)CO)C[C@H]1C	DENV2 CPE rescue inconclusive
c1ccc(CNc2nc(-c3cccs3)nc3ccccc23)cc1	FGF22 binding 43 (no result: E-sel inducer)
COc1ccc(C2CC(c3cccc(Br)c3)=NN2c2ccc(S(N)(=O)=O)cc2)cc1 (stereo not drawn)	CFTR F508del cor 10.4
Cc1ccccc1N(CC(=O)NC1CCCCC1)C(=O)CNC(=O)c1cccs1	E-sel inducer 45
CC(O)/C=C/c1cccc[n+]1C (stereo not drawn)	ERAP1 inh 107 (no result: E-sel inducer)
O=C(COC(=O)c1cccc(Br)c1)Nc1ccc2[nH]c(=O)[nH]c2c1	DENV2 CPE rescue 72.7 (no result: E-sel inducer)
COc1cc(C(=O)Nc2ccc3c(c2)nc(C)n3C)cc(OC)c1OC	none (no result: E-sel inducer, FGF22 binding)
C[C@H](CO)N1C[C@H](C)[C@@H](CN(C)C(=O)Nc2ccc(C(F)(F)F)cc2)Oc2ccc(NS(=O)(=O)c3ccc(F)cc3)cc2CC1=O	none
COc1ccc(S(=O)(=O)Nc2ccc3c(c2)C(=O)N([C@@H](C)CO)C[C@H](C)[C@@H](CN(C)C(=O)Nc2c(C)noc2C)OCCCC[C@@H](C)O3)cc1	none
O=C(C1CCCCC1)N1CC(=O)N2[C@H](CO)[C@H](c3ccc(C#CCc4ccccc4)cc3)[C@H]2C1	DENV2 CPE rescue 25 (no result: FGF22 binding)
CN(C)CC(=O)N1[C@@H]2c3ccc(-c4cccnc4)c(=O)n3C[C@H]1[C@H](CO)[C@H]2C(=O)NC1CCCC1	none (no result: FGF22 binding)
O=C(C[C@@H]1CC[C@H]2[C@@H](COC[C@@H](O)CN2S(=O)(=O)c2ccc(Cl)cc2)O1)NCCN1CCCC1	DENV2 CPE rescue 23
CC(C)N1C(=O)CCC1C(=O)N1CCN(c2ccccn2)CC1 (stereo not drawn)	none
O=C(CSc1ccc2nnc(-c3ccccn3)n2n1)N1CCOCC1	FGF22 binding 43.8 (no result: E-sel inducer, ERAP1 inh)
COCC#Cc1cnc2c(c1)C(=O)N([C@@H](C)CO)C[C@H](C)[C@@H](CN(C)C(=O)c1cccnc1)O2	none
CO[C@@H]1CN(C)C(=O)c2ccc(NC(=O)NC(C)C)cc2OC[C@H](C)N(Cc2ccccc2)C[C@@H]1C	none
CCOC(=O)Cc1c(Cl)c2ccccc2[nH]c1=O	FGF22 binding 43 (no result: E-sel inducer)
C[C@@H]1CN([C@H](C)CO)C(=O)c2cc(C#Cc3cccc(F)c3)cnc2O[C@@H]1CN(C)C(=O)C1CCCCC1	none
Cc1noc(C)c1NC(=O)N(C)C[C@@H]1Oc2ccc(NS(C)(=O)=O)cc2C(=O)N([C@H](C)CO)C[C@H]1C	none (no result: E-sel inducer)
COc1ccc(NC(=O)Nc2ccc3c(c2)CC(=O)N([C@@H](C)CO)C[C@H](C)[C@H](CN(C)S(=O)(=O)c2ccc(OC)cc2)O3)cc1	none
Cc1ccc(-n2c3c(cc(C(=O)NCC(=O)c4ccccc4)c2=O)C(=O)CCC3)cc1	none
CCC(=O)N1[C@@H]2c3cccc(=O)n3C[C@@H]2[C@@H](CO)[C@@H]1C(=O)N[C@@H](C)c1ccccc1	none (no result: FGF22 binding)
C[C@H]1CN([C@@H](C)CO)C(=O)CCCn2cc(nn2)CO[C@@H]1CN(C)C(=O)Nc1ccc(F)cc1	DENV2 CPE rescue 44!
CCC(C)NC(=S)N1CCN(Cc2ccc3c(c2)OCO3)CC1 (stereo not drawn)	FGF22 binding 43 (no result: E-sel inducer)
CCNC(=O)C[C@@H]1CC[C@@H]2[C@H](COC[C@@H](O)CN2C(=O)Nc2ccc3c(c2)OCO3)O1	none
CO[C@H]1CN(C)C(=O)c2ccc(NC(C)=O)cc2OC[C@H](C)N(C(=O)c2ccccc2F)C[C@H]1C	none (no result: FGF22 binding, ERAP1 inh, DENV2 CPE rescue)
CO[C@@H]1CN(C)C(=O)c2ccc(NS(=O)(=O)c3ccc(C)cc3)cc2OC[C@H](C)N(C(=O)NC(C)C)C[C@@H]1C	none (no result: FGF22 binding, ERAP1 inh, DENV2 CPE rescue)
CSCC[C@H](NC(=O)C1CCN(S(=O)(=O)c2ccccc2)CC1)C(=O)NC1CC1	none (no result: E-sel inducer)
C[C@H]1CN([C@@H](C)CO)S(=O)(=O)c2ccc(/C=C/c3ccccc3)cc2O[C@H]1CN(C)Cc1ccccc1	CFTR F508del cor 8.0 (no result: E-sel inducer)
O=S(=O)(Nc1cc(Sc2cccc3cccnc23)c(O)c2ccccc12)c1ccccc1	CFTR F508del cor 26 (no result: E-sel inducer)
C[C@H]1CCCCO[C@H](CN(C)Cc2ccc(C(=O)O)cc2)[C@@H](C)CN([C@@H](C)CO)C(=O)c2cc(NC(=O)c3ccncc3)ccc2O1	none
COc1cc(C(=O)Nc2ccc3c(c2)ncn3C)cc(OC)c1OC	CFTR F508del cor 12 (no result: E-sel inducer)
CO[C@@H]1CN(C)C(=O)c2cc(NC(=O)c3cccc(F)c3)ccc2OC[C@H](C)N(C(C)=O)C[C@@H]1C	none (no result: FGF22 binding, ERAP1 inh, DENV2 CPE rescue)
O=C(COc1cccc2ccccc12)N/N=C/c1ccncc1	FGF22 binding 43.2 (no result: E-sel inducer)
C[C@@H]1CN([C@@H](C)CO)C(=O)c2cc(NC(=O)Nc3ccc(F)cc3)ccc2O[C@@H](C)CCCCO[C@H]1CN(C)Cc1ccc2c(c1)OCO2	DENV2 CPE rescue 22
CN1C(=O)c2cc(NC(=O)C3CC3)ccc2OC[C@H]2O[C@H](CC(=O)NC3CCC3)CC[C@@H]21	none
COCCCn1c(C(=O)NCCN2CCOCC2)cc2c(=O)n3ccccc3nc21	ERAP1 inh 41.7 (no result: E-sel inducer)
CC(C)c1ccc(NC(=S)NCc2ccc3c(c2)OCO3)cc1	none (no result: E-sel inducer)
C[C@@H]1CN([C@@H](C)CO)C(=O)c2cccc(NC(=O)c3ccc(-c4nccs4)cc3)c2O[C@@H]1CN(C)C(=O)NC1CCCCC1	none
C[C@@H]1CN([C@H](C)CO)C(=O)c2cc(NC(=O)CCC(F)(F)F)ccc2O[C@@H](C)CCCCO[C@@H]1CN(C)Cc1ccc(Cl)c(Cl)c1	none
CN(C)c1ccc2c(c1)[C@@H]1C[C@@H](CC(=O)NCc3ccc(Oc4ccccc4)cc3)O[C@H](CO)[C@@H]1O2	CFTR F508del cor 17 (no result: E-sel inducer)
Cc1cc(C)n(CC(O)COc2ccc(Cl)cc2Cl)n1 (stereo not drawn)	none (no result: E-sel inducer)
CCC1=[N+](C)c2cccc3cccc(c23)N1C	ERAP1 inh 36 (no result: E-sel inducer)
